Source: ChEMBL document CHEMBL1132187, “Synthesis, in vitro antiproliferative activity, and DNA-binding properties of hybrid molecules containing pyrrolo[2,1-c][1, 4]benzodiazepine and minor-groove-binding oligopyrrole carriers” (J Med Chem, 1999)

Key:
[1] = Inhibitory concentration against human c-myc polymerase chain reaction product; type: functional
In short: (§1)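 Target DNA was 20 ng of preamplified, purified PCR product, preincubated 5 min at room temperature with increasing drug amounts, then PCR-amplified with Taq: 92 °C 1 min, 62 °C annealing 1 min, 72 °C 1 min. Products run on 2% agarose gels; IC50 is the concentration giving 50% inhibition of PCR product generation.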

Jurkat = test: In vitro inhibition of Jurkat cell proliferation; type: functional, cell-based; conditions: Homo sapiens
In short: (§2)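 Exponentially growing cells kept as stationary suspension in RPMI 1640 with 10% FCS, 2 mM L-glutamine, penicillin/streptomycin; exposed to a range of drug concentrations (DMSO stock 1 mg/mL, diluted just before addition) for 4 days; survivors counted by Coulter counter. IC50 vs untreated controls, duplicate cultures per concentration, experiments repeated at least twice, vehicle controls included.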

K562 = test: In vitro inhibition of K-562 cell proliferation; type: functional, cell-based; conditions: Homo sapiens; in short: as §2
Nucleic Acid = test: Inhibitory concentration against human estrogen receptor(ER) polymerase chain reaction product; type: nucleic-acid assay
In short: as §1, with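 “of pBLCAT8ERCAT1 plasmid,” for “of preamplified, purified PCR product,”, “min, 55” for “min, 62”, “of ER” for “of”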

[2] = test system: Human immunodeficiency virus 1; test: Inhibitory concentration against HIV-1 LTR polymerase chain reaction product; type: functional; in short: as §1

| Structure (SMILES) | IC50 [1] [µM] | IC50 (Jurkat) [µM] | IC50 (K562) [nM] | IC50 (Nucleic Acid) [nM] | IC50 [2] [nM] |
| --- | --- | --- | --- | --- | --- |
| COc1cc2c(cc1OCCC(=O)Nc1cc(C(=O)Nc3cc(C(=O)Nc4cc(C(=O)Nc5cc(C(=O)NCCC(=N)N)n(C)c5)n(C)c4)n(C)c3)n(C)c1)N=C[C@@H]1CCCN1C2=O | 2 | 0.07 | 40 | 200 | 2000 |
| COc1cc2c(cc1OCCC(=O)Nc1cc(C(=O)Nc3cc(C(=O)NCCC(=N)N)n(C)c3)n(C)c1)N=C[C@@H]1CCCN1C2=O | 6 | 50 | 6000 | 2000 | 800 |
| COc1cc2c(cc1OC)C(=O)N1CCC[C@H]1C=N2 |  | 2.2 | 1000 |  |  |
| Cn1cc(NC(=O)c2cc(NC(=O)c3cc(NC(=O)c4cc(N)cn4C)cn3C)cn2C)cc1C(=O)NCCC(=N)N | 12 | 25 | 12000 | 500 | 20000 |
| COc1cc2c(cc1OCCC(=O)Nc1cc(C(=O)Nc3cc(C(=O)Nc4cc(C(=O)NCCC(=N)N)n(C)c4)n(C)c3)n(C)c1)N=C[C@@H]1CCCN1C2=O | 2.5 | 0.8 | 700 | 800 | 2000 |
| Cn1cc(NC(=O)c2cc(NC(=O)c3cc(NC=O)cn3C)cn2C)cc1C(=O)NCCC(=N)N | 25 | 20 | 12000 | 5000 | 50000 |
| COC(=O)CCOc1cc2c(cc1OC)C(=O)N1CCC[C@H]1C=N2 | > 250 | 3 | 1500 | > 250000 | > 250000 |
| COc1cc2c(cc1OCCC(=O)Nc1cc(C(=O)NCCC(=N)N)n(C)c1)N=C[C@@H]1CCCN1C2=O | 4 | 80 | > 100000 | 3000 | 1000 |
